The source made the active and inactive calls. The calls are words filed in the database; no cut-off is given here.
Assays:
[1] = target: T1, Transient receptor potential cation channel subfamily A member 1 (Homo sapiens, UniProt O75762); assay: Agonist activity at human TRPA1 expressed in HEK293 cells assessed as increase in calcium influx by Fluo-4-AM dye based fluorescence assay; format: cell-based; conditions: for EC50: read-out: EC50
Outline: (§1)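 Stably transfected hTRPA1- or hTRPM8-HEK293 cells on poly-D-lysine plates for 48 h, loaded with Fluo-4AM (2 µM, 45 min, dark, room temperature), in isotonic HEPES buffer pH 7.4. FlexStation 240 s run: 20 s baseline, compound added, calcimycin added at 180 s. ΔRFU expressed as % calcimycin, DMSO-subtracted. Screening N = 3. Dose-response curves fitted for logEC50 (N = 3 in duplicate or triplicate).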

[2] = tested on: Transient receptor potential cation channel subfamily A member 1 (Homo sapiens), O75762 [F909A]; assay: Agonist activity at human TRPA1 Phe909Ala mutant expressed in HEK293 cells assessed as Ca2+ influx at 100 uM by fluorescence assay; format: cell-based
Chain of Transient receptor potential cation channel subfamily A member 1 (Homo sapiens), O75762 [F909A] (O75762 whole entry F909A): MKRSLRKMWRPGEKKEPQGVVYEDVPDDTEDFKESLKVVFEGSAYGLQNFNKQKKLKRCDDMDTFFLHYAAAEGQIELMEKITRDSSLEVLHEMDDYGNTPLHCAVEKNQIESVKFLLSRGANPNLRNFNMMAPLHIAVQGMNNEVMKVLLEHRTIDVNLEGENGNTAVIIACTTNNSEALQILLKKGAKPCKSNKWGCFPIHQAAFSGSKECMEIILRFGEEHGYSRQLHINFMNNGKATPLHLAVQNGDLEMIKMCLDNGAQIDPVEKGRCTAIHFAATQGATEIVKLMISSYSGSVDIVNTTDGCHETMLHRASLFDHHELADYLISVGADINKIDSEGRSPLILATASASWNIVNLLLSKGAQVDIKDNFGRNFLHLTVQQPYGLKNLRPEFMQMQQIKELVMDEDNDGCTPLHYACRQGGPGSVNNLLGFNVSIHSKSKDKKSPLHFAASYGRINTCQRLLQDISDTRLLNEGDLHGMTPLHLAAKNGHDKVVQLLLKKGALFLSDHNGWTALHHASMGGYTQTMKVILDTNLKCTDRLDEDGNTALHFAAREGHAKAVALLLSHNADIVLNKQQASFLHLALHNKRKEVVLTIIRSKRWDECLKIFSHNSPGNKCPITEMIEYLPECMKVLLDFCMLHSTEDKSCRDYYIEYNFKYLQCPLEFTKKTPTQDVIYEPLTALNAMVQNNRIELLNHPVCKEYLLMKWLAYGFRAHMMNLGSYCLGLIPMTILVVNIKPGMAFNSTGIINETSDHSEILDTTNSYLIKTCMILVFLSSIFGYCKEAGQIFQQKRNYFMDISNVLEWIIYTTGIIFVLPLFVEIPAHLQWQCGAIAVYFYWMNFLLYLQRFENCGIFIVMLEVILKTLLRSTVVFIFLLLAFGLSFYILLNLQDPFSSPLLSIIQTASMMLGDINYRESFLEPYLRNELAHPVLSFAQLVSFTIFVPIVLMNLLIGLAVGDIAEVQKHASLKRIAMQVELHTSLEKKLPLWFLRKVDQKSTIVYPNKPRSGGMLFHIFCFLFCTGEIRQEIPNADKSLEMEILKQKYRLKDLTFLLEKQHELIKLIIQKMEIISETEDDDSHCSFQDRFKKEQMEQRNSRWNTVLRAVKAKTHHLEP
Outline: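 HEK293 cells stably expressing hTRPA1 point mutants, made by FuGENE 6 transfection, G418 (0.5 mg ml-1) selection and single-cell cloning, grown in DMEM with 25 mM HEPES, 10% FBS and geneticin. Ca2+ influx was read by Fluo dye fluorescence at room temperature, with calcimycin added at the end. Response was ΔRFU as % of calcimycin, with the DMSO vehicle subtracted.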

[3] = Dissociation constant, pKa of the compound at pH 7.4; format: physicochemical
[4] = target: T2, Transient receptor potential cation channel subfamily M member 8 (Homo sapiens, UniProt Q7Z2W7); assay: Agonist activity at human TRPM8 expressed in HEK293 cells assessed as increase in calcium influx at 100 uM by Fluo-4-AM dye based fluorescence assay relative to calcimycin; format: cell-based; outline: as §1
Target sequence in this assay (Q7Z2W7 whole entry, looked up): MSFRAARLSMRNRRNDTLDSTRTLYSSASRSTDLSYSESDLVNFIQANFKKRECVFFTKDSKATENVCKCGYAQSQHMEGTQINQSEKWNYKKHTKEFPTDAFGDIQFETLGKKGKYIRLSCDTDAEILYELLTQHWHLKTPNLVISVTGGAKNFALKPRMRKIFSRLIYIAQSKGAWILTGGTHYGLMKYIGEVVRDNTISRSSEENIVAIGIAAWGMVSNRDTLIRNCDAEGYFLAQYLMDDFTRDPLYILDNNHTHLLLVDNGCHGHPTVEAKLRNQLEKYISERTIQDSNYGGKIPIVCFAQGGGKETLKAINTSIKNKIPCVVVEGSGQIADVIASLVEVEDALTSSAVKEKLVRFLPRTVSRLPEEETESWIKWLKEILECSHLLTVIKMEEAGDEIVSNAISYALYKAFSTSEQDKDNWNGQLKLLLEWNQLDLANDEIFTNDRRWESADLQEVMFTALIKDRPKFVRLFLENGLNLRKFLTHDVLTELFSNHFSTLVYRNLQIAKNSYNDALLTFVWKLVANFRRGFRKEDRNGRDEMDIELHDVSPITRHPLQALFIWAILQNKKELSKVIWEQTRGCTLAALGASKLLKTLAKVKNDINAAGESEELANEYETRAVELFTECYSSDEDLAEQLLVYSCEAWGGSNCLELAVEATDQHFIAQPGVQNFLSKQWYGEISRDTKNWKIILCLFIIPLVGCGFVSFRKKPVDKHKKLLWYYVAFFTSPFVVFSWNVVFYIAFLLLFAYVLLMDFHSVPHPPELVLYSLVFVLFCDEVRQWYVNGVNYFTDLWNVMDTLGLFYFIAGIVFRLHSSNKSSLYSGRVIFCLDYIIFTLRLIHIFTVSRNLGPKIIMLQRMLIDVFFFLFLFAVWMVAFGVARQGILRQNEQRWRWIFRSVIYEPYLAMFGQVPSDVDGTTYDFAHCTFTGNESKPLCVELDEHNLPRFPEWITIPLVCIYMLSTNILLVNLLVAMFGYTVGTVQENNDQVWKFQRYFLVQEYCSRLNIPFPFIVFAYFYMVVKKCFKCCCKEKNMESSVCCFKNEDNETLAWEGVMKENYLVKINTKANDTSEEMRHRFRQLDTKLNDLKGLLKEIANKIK

[5] = tested on: Transient receptor potential cation channel subfamily A member 1 (Homo sapiens), O75762 [F909A]; assay: Agonist activity at human TRPA1 Phe909Ala mutant expressed in HEK293 cells assessed as Ca2+ influx at 30 uM by fluorescence assay; format: cell-based
Outline: (§2)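 HEK293 cells stably expressing hTRPA1 point mutants (C621A, F909A or F944A), single-cell cloned under G418 selection. Cells plated on poly-D-lysine for 48 h, loaded with Fluo-4AM 2 µM for 45 min at room temperature. FlexStation read (ex 485/em 538 nm): 20 s baseline, compound added, calcimycin added at 180 s. Response expressed as % calcimycin from ΔRFU, vehicle-subtracted, and compared with wild-type hTRPA1 cells.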

[6] = tested on: Transient receptor potential cation channel subfamily A member 1 (Homo sapiens), O75762 [F944A]; assay: Agonist activity at human TRPA1 Phe944Ala mutant expressed in HEK293 cells assessed as Ca2+ influx at 30 uM by fluorescence assay; format: cell-based; outline: as §2
Chain of Transient receptor potential cation channel subfamily A member 1 (Homo sapiens), O75762 [F944A] (O75762 whole entry F944A): as the sequence (O75762 whole entry F909A) above, with A909F, F944A counted along it

[7] = target: T1, Transient receptor potential cation channel subfamily A member 1; assay: Agonist activity at human TRPA1 expressed in HEK293 cells assessed as increase in calcium influx at 3 uM by Fluo-4-AM dye based fluorescence assay relative to calcimycin; format: cell-based; outline: as §1
[8] = target: T1, Transient receptor potential cation channel subfamily A member 1; assay: Antagonist activity at human TRPA1 expressed in HEK293 cells assessed as increase in calcium influx at 3 uM incubated for 10 mins prior to CA challenge by Fluo-4-AM dye based fluorescence assay […]; format: cell-based; design: scale not given: the % may be the effect or the level left
[9] = target: T2, Transient receptor potential cation channel subfamily M member 8; assay: Agonist activity at human TRPM8 expressed in HEK293 cells assessed as increase in calcium influx at 3 uM by Fluo-4-AM dye based fluorescence assay relative to calcimycin; format: cell-based; outline: as §1
Target sequence in this assay (Q7Z2W7 whole entry, looked up): as the sequence (Q7Z2W7 whole entry, looked up) above

[10] = target: T2, Transient receptor potential cation channel subfamily M member 8; assay: Antagonist activity at human TRPM8 expressed in HEK293 cells assessed as increase in calcium influx at 3 uM incubated for 10 mins prior to WS5 challenge by Fluo-4-AM dye based fluorescence assay relative to WS5; format: cell-based; design: scale not given: the % may be the effect or the level left
Outline: (§3)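 hTRPM8-HEK293 cells loaded with Fluo-4AM (2 µM, 45 min). Test compound pre-incubated 10 min before WS5 standard agonist. FlexStation fluorescence at 485/538 nm. ΔRFU given as % of WS5 response after DMSO vehicle subtraction. N = 3. IC50 from dose-response curves.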
Target sequence in this assay (Q7Z2W7 whole entry, looked up): as above

[11] = target: T1, Transient receptor potential cation channel subfamily A member 1; assay: Agonist activity at human TRPA1 expressed in HEK293 cells assessed as increase in calcium influx at 30 uM by Fluo-4-AM dye based fluorescence assay relative to calcimycin; format: cell-based; outline: as §1
[12] = target: T1, Transient receptor potential cation channel subfamily A member 1; assay: Antagonist activity at human TRPA1 expressed in HEK293 cells assessed as increase in calcium influx at 100 uM incubated for 10 mins prior to CA addition by Fluo-4-AM dye based fluorescence assay relative to CA; format: cell-based; design: scale not given: the % may be the effect or the level left
Outline: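 hTRPA1-HEK293 cells loaded with Fluo-4AM (2 µM). Compound pre-incubated 10 min, then cinnamaldehyde standard agonist added. FlexStation read, ex 485/em 538 nm. ΔRFU normalized to the CA response set at 100 % after DMSO vehicle subtraction. N = 3. logIC50 taken from dose-response fits.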

[13] = target: T1, Transient receptor potential cation channel subfamily A member 1; assay: Antagonist activity at human TRPA1 expressed in HEK293 cells assessed as inhibition of CA-induced increase in calcium influx incubated for 10 mins prior to CA addition by Fluo-4-AM dye based fluorescence assayy; format: cell-based
[14] = target: T2, Transient receptor potential cation channel subfamily M member 8; assay: Agonist activity at human TRPM8 expressed in HEK293 cells assessed as increase in calcium influx at 30 uM by Fluo-4-AM dye based fluorescence assay relative to calcimycin; format: cell-based; outline: as §1
Target sequence in this assay (Q7Z2W7 whole entry, looked up): as above

[15] = target: T2, Transient receptor potential cation channel subfamily M member 8; assay: Antagonist activity at human TRPM8 expressed in HEK293 cells assessed as increase in calcium influx at 100 uM incubated for 10 mins prior to WS5 challenge by Fluo-4-AM dye based fluorescence assay relative to WS5; format: cell-based; design: scale not given: the % may be the effect or the level left; outline: as §3
Target sequence in this assay (Q7Z2W7 whole entry, looked up): as above

[16] = target: T2, Transient receptor potential cation channel subfamily M member 8; assay: Antagonist activity at human TRPM8 expressed in HEK293 cells assessed as inhibition in WS5-induced increase in calcium influx incubated for 10 mins prior to WS5 challenge by Fluo-4-AM dye based fluorescence assay; format: cell-based; outline: as §3
Target sequence in this assay (Q7Z2W7 whole entry): as the sequence (Q7Z2W7 whole entry, looked up) above

T1 sequence (O75762 whole entry): as the sequence (O75762 whole entry F909A) above, with A909F counted along it

NC(=O)c1cccc(-c2cccc(OC(=O)NC3CCCCC3)c2)c1 [URB-597]
EC50 [1]: 0.1 µM
Activity [2]: Active

CN(C)c1ccc(/C=C/C(=O)Nc2ccccc2C(=O)O)cc1
pKa [3]: 3.5
Activity [4]: inactive

Cc1ccc(C(C)C)cc1O [CARVACROL]
EC50 [1]: 17 µM
Activity [5]: inactive
Activity [6]: inactive

COC(=O)c1ccccc1NC(=O)/C=C/c1ccc([N+](=O)[O-])cc1
pKa [3]: 13.6

Cc1ccc(C(C)C)c(O)c1
Activity [2]: Active

COC(=O)c1ccccc1NC(=O)/C(=C/c1ccccc1)c1ccccc1
Activity [7]: 63%
Activity [8]: 51%
Activity [9]: 23%
Activity [10]: 48%
pKa [3]: 13.9

COc1ccccc1/C=C/C(=O)Nc1ccccc1C(=O)O
Activity [11]: 33%
Activity [12]: 14%
EC50 [1]: 75 µM
IC50 [13]: 51 µM
Activity [14]: inactive
Activity [15]: 32%
IC50 [16]: 41 µM
pKa [3]: 3.4
Activity [4]: inactive

O=C(/C=C/c1ccc([N+](=O)[O-])cc1)Nc1ccccc1C(=O)O
Activity [11]: 25%
Activity [12]: 33%
EC50 [1]: 219 µM
Activity [14]: inactive
Activity [15]: 39%
pKa [3]: 3.4
Activity [4]: inactive

COC(=O)c1ccccc1NC(=O)/C=C/c1ccc(C)cc1
Activity [7]: 28%
Activity [10]: 88%
pKa [3]: 13.9

O=C(CCc1ccccc1)Nc1ccccc1C(=O)O
Activity [11]: 10%
Activity [12]: 81%
Activity [14]: inactive
Activity [15]: 48%
pKa [3]: 3.5
Activity [4]: inactive

COC(=O)c1ccccc1NC(=O)/C=C/c1ccc(N(C)C)cc1
Activity [7]: 27%
Activity [10]: 86%
pKa [3]: 4.8

C=CC=O [ACROLEIN]
EC50 [1]: 27 µM
Activity [5]: Active
Activity [6]: inactive

CCOc1cc(/C=C/C(=O)Nc2ccccc2C(=O)O)ccc1O
Activity [11]: 5%
Activity [12]: 34%
IC50 [13]: 106 µM
Activity [14]: inactive
Activity [15]: 73%
pKa [3]: 3.5
Activity [4]: inactive

COC(=O)c1ccccc1NC(=O)/C=C/c1ccc(Br)cc1
Activity [7]: 41%
Activity [10]: 79%
pKa [3]: 13.8

COC(=O)c1ccccc1NC(=O)/C=C/c1ccc(C(F)(F)F)cc1
Activity [7]: 29%
Activity [10]: 81%
pKa [3]: 13.7

COC(=O)c1ccccc1NC(=O)/C=C/c1ccccc1
Activity [7]: 22%
Activity [8]: inactive
Activity [9]: inactive
Activity [10]: 61%
pKa [3]: 13.9

COc1cccc(NC(=O)/C=C/c2ccc(Cl)cc2)c1
pEC50 [1]: inactive

O=C(O)C1CCCCN1C(=O)/C=C/c1ccccc1 (racemic)
Activity [11]: 7%
Activity [12]: 71%
Activity [14]: inactive
Activity [15]: 72%
pKa [3]: 3.3
Activity [4]: inactive

Source: ChEMBL document CHEMBL4346663, “N-Cinnamoylanthranilates as human TRPA1 modulators: Structure-activity relationships and channel binding sites” (Eur J Med Chem, 2019)
